According to ChEMBL document CHEMBL3400112, “Design, syntheses, and pharmacological characterization of 17-cyclopropylmethyl-3,14β-dihydroxy-4,5α-epoxy-6α-(isoquinoline-3'-carboxamido)morphinan analogues as opioid receptor ligands” (Bioorg Med Chem, 2015):
Calls of active or inactive are those of the source. The calls are words filed in the database; no cut-off is given here.

Tests used:
Mus musculus [1] = organism: Mus musculus; assay: Selectivity ratio of Ki for mouse DOR to Ki for mouse MOR
Mus musculus [2] = organism: Mus musculus; assay: Selectivity ratio of Ki for mouse KOR to Ki for mouse MOR
Mu-type opioid receptor [3] = biological target: T1, Mu-type opioid receptor (Mus musculus, UniProt P42866); assay: Displacement of [3H]naloxane from mouse MOR expressed in CHO cells after […]; format: cell-based
[4] = biological target: T2, Kappa-type opioid receptor (Mus musculus, UniProt P33534); assay: Displacement of [3H]diprenorphine from mouse KOR expressed in CHO cells after […]; format: cell-based
[5] = biological target: T3, Delta-type opioid receptor (Mus musculus, UniProt P32300); assay: Displacement of [3H]naltrindole from mouse DOR expressed in CHO cells after […]; format: cell-based
Mu-type opioid receptor [6] = biological target: T1, Mu-type opioid receptor; assay: Stimulation of mouse MOR expressed in CHO cells after […] by [35S]GTPgammaS binding assay; format: functional, cell-based
[7] = biological target: Mu-type opioid receptor (Mus musculus) (UniProt P42866); assay: Stimulation of mouse MOR expressed in CHO cells after […] by [35S]GTPgammaS binding assay relative to DAMGO; format: functional, cell-based
Mus musculus [8] = assay: Reversal of morphine-induced antinociceptive activity in Swiss-Webster mouse at 1 mg/kg, sc administered 5 mins prior to morphine challenge measured after 20 mins by warm water tail-flick test relative to control; format: functional
Mus musculus [9] = assay: Antinociceptive activity in Swiss-Webster mouse at 10 mg/kg, sc after 20 mins by warm water tail-flick test relative to control; format: functional; settings: route subcutaneous
Mus musculus [10] = assay: Reversal of morphine-induced antinociceptive activity in sc dosed Swiss-Webster mouse administered 5 mins prior to morphine challenge measured after 20 mins by warm water tail-flick test relative to control; format: functional
[11] = biological target: T2, Kappa-type opioid receptor; assay: Agonist activity at mouse KOR expressed in CHO cells after […] by [35S]GTPgammaS binding assay; format: functional, cell-based
[12] = biological target: Kappa-type opioid receptor (Mus musculus) (UniProt P33534); assay: Agonist activity at mouse KOR expressed in CHO cells after […] by [35S]GTPgammaS binding assay relative to (+/-)-trans-U50488; format: functional, cell-based
[13] = biological target: T3, Delta-type opioid receptor; assay: Agonist activity at mouse DOR expressed in CHO cells after […] by [35S]GTPgammaS binding assay; format: functional, cell-based
[14] = biological target: Delta-type opioid receptor (Mus musculus) (UniProt P32300); assay: Agonist activity at mouse DOR expressed in CHO cells after […] by [35S]GTPgammaS binding assay relative to SNC80; format: functional, cell-based
Mus musculus [15] = organism: Mus musculus; assay: Selectivity ratio of EC50 for mouse KOR to EC50 for mouse MOR
Mus musculus [16] = organism: Mus musculus; assay: Selectivity ratio of EC50 for mouse DOR to EC50 for mouse MOR
[17] = biological target: Delta-type opioid receptor (Mus musculus) (UniProt P32300); assay: Agonist activity at mouse DOR expressed in CHO cells after […] by [35S]GTPgammaS binding assay relative to naltrexone; format: functional, cell-based
Mu-type opioid receptor [18] = biological target: T4, Mu-type opioid receptor (Homo sapiens, UniProt P35372); assay: Agonist activity at human MOR expressed in CHO cells assessed as increase in intracellular Ca2+ level after 30 mins by microplate reader analysis; format: functional, cell-based
Procedure, shortened: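 Gαqi5-transfected hMOR-CHO cells (DMEM/F12, 10% FBS, hygromycin B, 37 °C/5% CO2), plated 4 h post-transfection, grown 24 h, loaded 30 min with Fluo-4 AM plus probenecid in HBSS:HEPES. Test agent at varying concentrations in triplicate added after 15 s of reading. Fluorescence 494/516 nm over 120 s; at least three independent experiments.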

Mu-type opioid receptor [19] = biological target: T4, Mu-type opioid receptor; assay: Antagonist activity at human MOR expressed in CHO cells assessed as inhibition of DAMGO-induced increase in intracellular Ca2+ level incubated for 15 mins prior to DAMGO addition by microplate reader analysis; format: functional, cell-based
Mus musculus [20] = assay: Reversal of morphine-induced antinociceptive activity in Swiss-Webster mouse assessed as escape jumps at 30 to 100 mg/kg, sc measured after 3 mins up to 20 mins; format: functional, organism-based
Procedure, shortened: (§1)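 After 72 h and 30 min habituation in an observation chamber, withdrawal was precipitated by s.c. test agent. Escape jumps and wet-dog shakes counted over 20 min, starting within 3 min of dosing; at least six mice per dose.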

Mus musculus [21] = assay: Reversal of morphine-induced antinociceptive activity in Swiss-Webster mouse assessed as wet-dog shakes at 30 to 100 mg/kg, sc measured after 3 mins up to 20 mins; format: functional, organism-based; procedure, shortened: as §1
Mus musculus [22] = assay: Induction of escape jumps in Swiss-Webster mouse at 30 mg/kg, sc measured after 3 mins up to 20 mins; format: organism-based; set-up: dose 30 mg/kg, route subcutaneous; settings: in vivo; procedure, shortened: as §1
Mus musculus [23] = assay: Induction of wet-dog shakes in Swiss-Webster mouse at 30 mg/kg, sc measured after 3 mins up to 20 mins; format: organism-based; set-up: dose 30 mg/kg, route subcutaneous; settings: in vivo; procedure, shortened: as §1
Mus musculus [24] = assay: Antinociceptive activity in sc dosed Swiss-Webster mouse after 20 mins by warm water tail-flick test relative to control; format: functional
[25] = biological target: T2, Kappa-type opioid receptor; assay: Partial agonist activity at mouse KOR expressed in CHO cells after […] by [35S]GTPgammaS binding assay; format: functional, cell-based

T2 sequence (P33534 whole entry): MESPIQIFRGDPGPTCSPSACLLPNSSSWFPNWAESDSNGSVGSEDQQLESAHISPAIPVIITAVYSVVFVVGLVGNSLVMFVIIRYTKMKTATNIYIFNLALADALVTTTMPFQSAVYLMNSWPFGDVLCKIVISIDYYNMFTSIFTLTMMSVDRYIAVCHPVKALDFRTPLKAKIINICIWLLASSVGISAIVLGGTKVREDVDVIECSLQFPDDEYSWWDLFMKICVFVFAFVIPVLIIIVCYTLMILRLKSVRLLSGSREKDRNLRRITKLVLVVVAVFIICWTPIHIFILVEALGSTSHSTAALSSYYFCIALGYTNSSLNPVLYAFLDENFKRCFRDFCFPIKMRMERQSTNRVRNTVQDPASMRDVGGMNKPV
T1 sequence (P42866 whole entry): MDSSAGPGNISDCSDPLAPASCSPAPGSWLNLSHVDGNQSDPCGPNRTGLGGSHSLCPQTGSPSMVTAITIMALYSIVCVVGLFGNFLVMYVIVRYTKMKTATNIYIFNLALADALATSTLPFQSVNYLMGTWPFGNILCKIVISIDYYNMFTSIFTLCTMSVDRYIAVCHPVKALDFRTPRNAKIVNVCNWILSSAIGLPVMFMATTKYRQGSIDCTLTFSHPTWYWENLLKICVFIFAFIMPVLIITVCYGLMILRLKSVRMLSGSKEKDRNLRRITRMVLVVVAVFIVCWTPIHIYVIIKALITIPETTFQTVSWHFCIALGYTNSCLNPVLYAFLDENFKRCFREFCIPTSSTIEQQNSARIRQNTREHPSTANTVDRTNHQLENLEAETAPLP
Mu-type opioid receptor (Mus musculus), sequence (P42866 whole entry): as above
T4 sequence (P35372 whole entry): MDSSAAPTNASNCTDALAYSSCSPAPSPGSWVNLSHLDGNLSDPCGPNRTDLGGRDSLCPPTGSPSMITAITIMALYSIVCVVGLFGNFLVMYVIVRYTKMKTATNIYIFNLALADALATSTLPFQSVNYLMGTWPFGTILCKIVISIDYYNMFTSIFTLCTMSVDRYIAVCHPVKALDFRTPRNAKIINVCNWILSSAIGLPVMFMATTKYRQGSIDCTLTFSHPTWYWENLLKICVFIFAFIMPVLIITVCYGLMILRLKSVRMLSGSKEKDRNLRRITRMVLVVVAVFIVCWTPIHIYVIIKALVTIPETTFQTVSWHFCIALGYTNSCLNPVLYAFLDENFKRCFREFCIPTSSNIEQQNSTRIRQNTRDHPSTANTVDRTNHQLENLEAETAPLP
Delta-type opioid receptor (Mus musculus), sequence (P32300 whole entry): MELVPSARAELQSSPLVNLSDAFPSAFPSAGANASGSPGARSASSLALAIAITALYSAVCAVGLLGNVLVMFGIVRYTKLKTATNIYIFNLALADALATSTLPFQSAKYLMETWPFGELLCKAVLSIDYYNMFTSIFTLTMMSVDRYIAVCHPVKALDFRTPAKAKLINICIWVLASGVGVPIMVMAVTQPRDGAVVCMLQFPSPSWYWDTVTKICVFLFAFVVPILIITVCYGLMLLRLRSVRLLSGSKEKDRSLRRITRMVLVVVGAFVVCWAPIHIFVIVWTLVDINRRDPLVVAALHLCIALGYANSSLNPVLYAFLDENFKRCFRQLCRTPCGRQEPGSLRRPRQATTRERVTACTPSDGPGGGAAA
T3 sequence (P32300 whole entry): as above
Kappa-type opioid receptor (Mus musculus), sequence (P33534 whole entry): as the sequence (P33534 whole entry) above

Compound	Ratio Ki (Mus musculus [1])	Ratio Ki (Mus musculus [2])	Ki (Mu-type opioid receptor [3])	Ki [4]	Ki [5]	EC50 (Mu-type opioid receptor [6])	Emax [7]	also measured
CN1Cc2ccccc2C[C@H]1C(=O)N[C@H]1CC[C@@]2(O)[C@H]3Cc4ccc(O)c5c4[C@@]2(CCN3CC2CC2)[C@H]1O5	2.3	3.2	–	–	–	–	–	–
O=C(N[C@H]1CC[C@@]2(O)[C@H]3Cc4ccc(O)c5c4[C@@]2(CCN3CC2CC2)[C@H]1O5)c1cc2ccc([N+](=O)[O-])cc2cn1	4.5	16	3.6 nM	16 nM	55.3 nM	42.7 nM	13.4%	Activity (Mus musculus [8]): inactive
O=C(N[C@H]1CC[C@@]2(O)[C@H]3Cc4ccc(O)c5c4[C@@]2(CCN3CC2CC2)[C@H]1O5)c1ncc2ccccc2c1O	–	–	–	–	–	–	–	MPE (Mus musculus [9]): <20%
O=C(N[C@H]1CC[C@@]2(O)[C@H]3Cc4ccc(O)c5c4[C@@]2(CCN3CC2CC2)[C@H]1O5)c1cc2cc([N+](=O)[O-])ccc2cn1	4.9	16	5.7 nM	27.9 nM	94.7 nM	31.5 nM	12.5%	AD50 (Mus musculus [10]): 0.92 mg/kg; MPE (Mus musculus [8]; route subcutaneous): 8.9%; EC50 [11]: 62.6 nM; Emax [12]: 21.1%; EC50 [13]: 108 nM; Emax [14]: 67.7%; Ratio EC50 (Mus musculus [15]): 2; Ratio EC50 (Mus musculus [16]): 3.4; Ratio [17]: 10; Activity (Mu-type opioid receptor [18]): inactive; IC50 (Mu-type opioid receptor [19]): 2730 nM; inhibition (Mu-type opioid receptor [19]): Dose-dependent effect; Activity (Mus musculus [20]): inactive; Activity (Mus musculus [21]): inactive; Activity (Mus musculus [22]): Non-toxic; Activity (Mus musculus [23]): Non-toxic
O=C(CCc1cc2ccccc2cn1)N[C@H]1CC[C@@]2(O)[C@H]3Cc4ccc(O)c5c4[C@@]2(CCN3CC2CC2)[C@H]1O5	2.4	12	–	–	–	–	–	–
O=C(N[C@H]1CC[C@@]2(O)[C@H]3Cc4ccc(O)c5c4[C@@]2(CCN3CC2CC2)[C@H]1O5)c1cc2ccccc2cn1	–	–	–	–	–	–	–	AD50 (Mus musculus [10]): 0.45 mg/kg; EC50 [11]: 10.9 nM; Emax [12]: 13.1%; EC50 [13]: 98.6 nM; Emax [14]: 53.5%
N#Cc1nc(C(=O)N[C@H]2CC[C@@]3(O)[C@H]4Cc5ccc(O)c6c5[C@@]3(CCN4CC3CC3)[C@H]2O6)cc2ccccc12	10	131	–	–	–	–	–	MPE (Mus musculus [9]): 56.9%
Cc1nc(C(=O)N[C@H]2CC[C@@]3(O)[C@H]4Cc5ccc(O)c6c5[C@@]3(CCN4CC3CC3)[C@H]2O6)cc2ccccc12	–	–	–	–	–	–	–	MPE (Mus musculus [9]): <20%
COc1c(C(=O)N[C@H]2CC[C@@]3(O)[C@H]4Cc5ccc(O)c6c5[C@@]3(CCN4CC3CC3)[C@H]2O6)nc(Cl)c2ccccc12	–	–	–	–	–	–	–	ED50 (Mus musculus [24]): 0.73 mg/kg; EC50 [25]: 26.4 nM; EC50 [13]: 32.6 nM; Emax [14]: 54.8%; Activity (Mu-type opioid receptor [18]): inactive; IC50 (Mu-type opioid receptor [19]): 23.7 nM; inhibition (Mu-type opioid receptor [19]): Dose-dependent effect
CN(C)c1ccc2cc(C(=O)N[C@H]3CC[C@@]4(O)[C@H]5Cc6ccc(O)c7c6[C@@]4(CCN5CC4CC4)[C@H]3O7)ncc2c1	20	16	4.4 nM	88 nM	68.6 nM	4.7 nM	6.32%	Activity (Mus musculus [8]): inactive
O=C(CNC(=O)c1cc2ccccc2cn1)N[C@H]1CC[C@@]2(O)[C@H]3Cc4ccc(O)c5c4[C@@]2(CCN3CC2CC2)[C@H]1O5	0.2	3.4	–	–	–	–	–	–
O=C(N[C@H]1CC[C@@]2(O)[C@H]3Cc4ccc(O)c5c4[C@@]2(CCN3CC2CC2)[C@H]1O5)c1nc(Cl)c2ccccc2c1O	25	24	–	–	–	–	–	–
O=C(Cc1cc2ccccc2cn1)N[C@H]1CC[C@@]2(O)[C@H]3Cc4ccc(O)c5c4[C@@]2(CCN3CC2CC2)[C@H]1O5	0.9	10	–	–	–	–	–	–
CN(C)c1ccc2c(c1)CN(C)C(C(=O)N[C@H]1CC[C@@]3(O)[C@H]4Cc5ccc(O)c6c5[C@@]3(CCN4CC3CC3)[C@H]1O6)C2 (some centres not stated)	2.7	2.5	1.79 nM	4.91 nM	4.5 nM	11.4 nM	26.2%	–
COc1cc2cnc(C(=O)N[C@H]3CC[C@@]4(O)[C@H]5Cc6ccc(O)c7c6[C@@]4(CCN5CC4CC4)[C@H]3O7)cc2cc1OC	4.6	5.2	13.4 nM	61 nM	69.2 nM	85.2 nM	14%	–
O=C(N[C@H]1CC[C@@]2(O)[C@H]3Cc4ccc(O)c5c4[C@@]2(CCN3CC2CC2)[C@H]1O5)c1ncc2ccccc2n1	4.6	71	–	–	–	–	–	–
